Broadly, the EC50 is the concentration needed to bring the measured effect to its halfway point.

Each structure is given as a SMILES string. The source made the active and inactive calls. No cut-off for these calls is given here.

Consider seven compounds from ChEMBL document CHEMBL2346529, “The human Aurora kinase inhibitor danusertib is a lead compound for anti-trypanosomal drug discovery via target repurposing” (Eur J Med Chem, 2013).

Data set [1] can be described thus: Selectivity ratio of EC50 for human MOLT4 cells to EC50 for bloodstream form of Trypanosoma brucei rhodesiense YTat1.1. The format is ADME, cell-based, MOLT-4. Particulars: read-out: Ratio EC50. Summed up:
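Ratio of MOLT-4 EC50 to YTat1.1 EC50. MOLT-4 cells were grown in RPMI 1640 with 20% FBS, seeded at 5×10^4 cells/mL and grown 24 h before compound was added. Treatment used 8 triplicate concentrations between 50 nM and 30 μM for 4 days, followed by a 3 h CellTiter-Blue read at 37°C. The parasite EC50 came from a 48 h CellTiter-Blue dose-response (50 nM–8 μM).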

Data set [2] can be described thus: Selectivity ratio of EC50 for human MOLT4 cells to EC50 for bloodstream form of Trypanosoma brucei brucei Lister 427 90-13. The class given is ADME, cell-based, MOLT-4. Particulars: read-out: Ratio EC50. Summed up:
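The ratio is MOLT-4 EC50 over T. b. brucei 90-13 EC50. BF 90-13 cells in HMI-9 with G418 and hygromycin B were seeded at 1×10^5 cells/mL and exposed 48 h to 8 concentrations (50 nM–8 μM final, 0.2% DMSO) in triplicate. MOLT-4 cells were treated 4 days. Both were read by CTB fluorescence, with EC50 fitted from inhibition curves.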

In a further data set the test system is MOLT-4. Kind of data set: Cytotoxicity against human MOLT4 cells assessed as inhibition of cell growth after 4 days by Cell Titer Blue end-point assay. Particulars: MOLT-4, 96 h. The format is cell-based. Put shortly: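 MOLT-4 cells in RPMI 1640 with 20% FBS were seeded at 5×10^4 cells/mL and grown 24 h before inhibitor was added. There were 8 concentrations in triplicate, spanning 50 nM to 30 μM final. Treatment lasted 4 days, then CTB was added for 3 h at 37°C. Fluorescence was read at 560Ex/590Em, with cell-free background subtracted and DMSO-only wells taken as 100%. EC50 was fitted from inhibition curves.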

Data set [3] concerns Trypanosoma brucei brucei. Kind of data set: Antitrypanosomal activity against bloodstream form of Trypanosoma brucei brucei Lister 427 90-13 assessed as inhibition of growth in log phase after 48 hrs by Cell Titer Blue end-point assay. The class given is functional, organism-based. Particulars: Lister 427 90-13, 48 h. Put shortly: (§1)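 Dose-response: at least 8 final concentrations (50 nM–8 μM, 0.2% DMSO), each in triplicate, on log-phase bloodstream-form cells at 1×10^5 cells/mL. Incubation was 48 h at 37°C, 5% CO2, followed by a 3 h CellTiter-Blue fluorescence read with background subtracted. EC50 was derived from inhibition curves. YTat1.1 was culture-adapted from rat blood in HMI-9 with FBS and Serum Plus; its data come from 2–3 independent experiments. 90-13 was grown in HMI-9 with G418 and hygromycin B.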
(In general: The colour change of resazurin is a common sign of viable cells or microbes.)

A further data set relates to Trypanosoma brucei. Kind of data set: Inhibition of NH3-AU1 epitope-tagged recombinant Trypanosoma brucei AUK1 expressed in procyclic form trypanosome AnTat1.1 assessed as decrease in myelin basic protein phosphorylation at 500 nM preincubated for 5 mins by pull down assay in presence of [gamma-32P]ATP. Summed up: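 AU1-tagged TbAUK1 came from procyclic AnTat1.1 cells pretreated with 16 μM MG132 for 3 h. Lysate was pre-cleared and immunoprecipitated overnight at 4°C on AU1 beads. Bead kinase was mixed with 160 μg myelin basic protein in Hepes/KCl/NaF/MgCl2/DTT buffer, pH 7.4, with drug preincubated 5 min. Reactions were started with 8 μM ATP plus [γ-32P]ATP and run 30 min at 30°C. Products were read by SDS-PAGE autoradiography.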

Data set [4] relates to Trypanosoma brucei rhodesiense. Description: Antitrypanosomal activity against bloodstream form of Trypanosoma brucei rhodesiense YTat1.1 assessed as inhibition of growth in log phase after 48 hrs by Cell Titer Blue end-point assay. Particulars: YTat1.1, 48 h. The format is functional, organism-based. Summed up: as §1

As for `CCc1cccc(CC)c1NC(=O)N1Cc2n[nH]c(NC(=O)c3ccc(N4CCN(C)CC4)cc3)c2C1` [PHA-680632], the figures for the selectivity ratio in data set [1] and in data set [2] were 0.18 and 0.06, respectively.

Regarding `Cc1ccc(S(=O)(=O)N2Cc3[nH]nc(NC(=O)c4ccc(N5CCN(C)CC5)cc4)c3C2)cc1`, the selectivity ratio in data set [2] amounted to 0.16. The EC50 was determined as 940 nM in the data set with MOLT-4 and 5700 nM in data set [3]. For the same compound, the inhibition result in the data set with Trypanosoma brucei is “Active”.

As to `CN1CCN(c2ccc(C(=O)Nc3n[nH]c4c3CN(C(=O)Nc3ccccc3)C4)cc2)CC1`, the selectivity ratio in data set [2] is 0.58. Also, the EC50 came to 3550 nM in the data set on MOLT-4 and 6100 nM in data set [3]. For the same compound, the inhibition entry in the data set with Trypanosoma brucei is “Active”.

For the compound `CCc1cccc(CC)c1NC(=O)N1Cc2[nH]nc(NC(=O)c3ccc(N4CCN(C)CC4)cc3)c2C1` [PHA-680632], the EC50 in data set [4] worked out at 1250 nM; in the data set with MOLT-4, 220 nM; in data set [3], 4000 nM. Besides, the inhibition entry in the data set with Trypanosoma brucei was “Active”.

Take `CO[C@@H](C(=O)N1Cc2n[nH]c(NC(=O)c3ccc(N4CCN(C)CC4)cc3)c2C1)c1ccccc1` [DANUSERTIB]: the figures for the selectivity ratio in data set [1] and in data set [2] were 1 and 0.25, respectively.

Consider `CN1CCN(c2ccc(C(=O)Nc3n[nH]c4c3CN(C(=O)c3ccccc3)C4)cc2)CC1`, for which the selectivity ratio in data set [2] was found to be 0.05. Besides, the EC50 in the data set with MOLT-4 was 540 nM; in data set [3] it was 11100 nM. Besides, in the data set with Trypanosoma brucei, the inhibition entry is “inactive”.

Turning to `CO[C@@H](C(=O)N1Cc2[nH]nc(NC(=O)c3ccc(N4CCN(C)CC4)cc3)c2C1)c1ccccc1` [DANUSERTIB], the EC50 was determined as 150 nM in data set [4] and 600 nM in data set [3]. Besides, the inhibition result with Trypanosoma brucei is “Active”.
